From PMC6128401 (Molecular pharmaceutics, 2017)

Tests used:
[1] = Stability against enzymatic degradation in human serum; format: in vitro ADME
Procedure, shortened: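 The ¹⁷⁷Lu-labelled peptide was incubated in human serum at 37°C and sampled at time points up to 24 h. Proteins were precipitated with acetonitrile (1:1.5) and centrifuged; supernatant was diluted 1:1 with water before HPLC for intact radiopeptide. Half-life came from first-order exponential decay fitting.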

[2] = Renal toxicity: creatinine and urea in serum; format: in vivo, BALB/c nude mice
Procedure, shortened: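 The same treated double-xenografted nude mice (saline, 15 or 30 MBq i.v.; n=5) gave weekly venous blood samples. Serum creatinine and urea were measured with specific kits on a semiautomatic biochemical analyser. Values were compared between treated and control groups over weeks from cell inoculation (week −2) onward.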

[3] = Biodistribution: uptake in normal organs and tissues; format: in vivo, BALB/c nude mice; conditions: 30 min p.i.
Procedure, shortened: (§1)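 Female and male BALB/c nude mice, 5-6 weeks old, carried A431-CCK2R and A431-mock xenografts in opposite flanks (2×10⁶ cells each). Tumours grew for ~14 days to ~0.2 g. Kit-prepared ¹⁷⁷Lu-peptide, 1 MBq (20 pmol; 50 GBq/µmol), was injected into the tail vein. Groups of five were killed at 30 min, 4 h, 1 d, 2 d, 3 d and 7 d; dissected tissues were gamma-counted and expressed as % IA/g.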

[4] = target: T1, A431-CCK2R cell line expressing the human CCK2R (Homo sapiens, UniProt P32239); experiment: Cell uptake; format: cell-based; conditions: A431-CCK2R cells, 2 h incubation, 0.4 nM
T1 sequence (P32239 1-447): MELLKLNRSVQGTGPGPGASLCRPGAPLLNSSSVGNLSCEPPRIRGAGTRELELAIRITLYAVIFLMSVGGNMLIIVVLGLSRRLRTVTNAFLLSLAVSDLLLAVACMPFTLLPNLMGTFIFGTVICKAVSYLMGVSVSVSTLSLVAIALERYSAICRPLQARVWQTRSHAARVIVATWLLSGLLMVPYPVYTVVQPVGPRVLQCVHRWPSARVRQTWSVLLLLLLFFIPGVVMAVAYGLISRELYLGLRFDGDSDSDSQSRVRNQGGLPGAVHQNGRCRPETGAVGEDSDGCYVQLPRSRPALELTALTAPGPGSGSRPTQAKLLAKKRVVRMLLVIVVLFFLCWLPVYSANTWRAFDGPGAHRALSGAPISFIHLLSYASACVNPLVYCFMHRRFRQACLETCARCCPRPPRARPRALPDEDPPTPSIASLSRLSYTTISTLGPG
Procedure, shortened: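 A431-CCK2R and A431-mock cells were cultured in DMEM with 10% FBS, penicillin/streptomycin/L-glutamine at 37°C, 5% CO₂. They were seeded at 1.0×10⁶ cells/well and grown 48 h to confluency. Peptides were labelled with ¹⁷⁷LuCl₃ (~50 GBq/µmol) in ascorbate buffer pH 5 with gentisic acid and L-Met, 80°C. Triplicate wells received ~100,000 cpm (0.4 nM) for 2 h. The internalized fraction was gamma-counted as % of total added.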

A431-CCK2R xenografts [5] = experiment: Biodistribution: uptake in receptor-positive tumour xenograft; format: in vivo, BALB/c nude mice; conditions: 30 min p.i.
Procedure, shortened: as §1

[6] = Chemical stability in phosphate buffered saline; format: physicochemical; conditions: PBS at RT, up to/after 4 h incubation
Procedure, shortened: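 ¹⁷⁷Lu-labelled peptide (120 pmol/mL) was kept in phosphate buffered saline at room temperature. Aliquots were taken at intervals up to […] and analysed by HPLC for percentage intact radiopeptide relative to post-labelling radiochemical purity.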

A431-mock xenografts = experiment: Experimental radionuclide therapy, receptor-negative tumour growth; format: in vivo, BALB/c nude mice; conditions: for mean SGR A431-mock: single i.v. treatment
[7] = format: physicochemical
Procedure, shortened: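 Labelling used ~2 GBq ¹⁷⁷LuCl₃ in 1 mL dilute HCl, heated at 80°C for 15-25 min. Kits were stored up to 6 months; labelled product was held up to 48 h at room temperature or −20°C. Radiochemical purity was measured by RP-HPLC.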

A431-CCK2R xenografts [8] = experiment: Experimental radionuclide therapy, receptor-positive tumour growth; format: in vivo, BALB/c nude mice; conditions: for mean SGR A431-CCK2R: single i.v. treatment; for TVDT increase by a factor in comparison to the control group: A431-CCK2R tumours
[9] = Medullary toxicity: white blood cell and platelet counts; format: in vivo, BALB/c nude mice
Procedure, shortened: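 Double-xenografted nude mice were dosed as in the therapy study (saline, 15 or 30 MBq i.v.), n=5. Weekly, 0.1 mL venous blood was drawn from the superficial temporal vein by lancet, up to eight samples per animal. White blood cells and platelets were counted on an automatic haematology analyser. Counts were expressed relative to basal values (week −2 = inoculation; week 0 = treatment).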

[10] = 15 MBq group, week 0 (week of treatment)
[11] = 15 MBq group, week -2 (cell inoculation)
[12] = 30 MBq group, week 0 (week of treatment)
[13] = 30 MBq group, week -2 (cell inoculation)
[14] = 15 MBq, one week after treatment

Question: Which half-life [1] does the source give for `CCCC[C@H](NC(=O)[C@H](Cc1c[nH]c2ccccc12)NC(=O)[C@H]1CCCCNC(=O)[C@H](NC(=O)CN2CCN(CC(=O)O)CCN(CC(=O)O)CCN(CC(=O)O)CC2)CCC(=O)N[C@@H](C)C(=O)N[C@@H](Cc2ccc(O)cc2)C(=O)N1)C(=O)N[C@@H](CC(=O)O)C(=O)N[C@@H](Cc1ccccc1)C(N)=O` [^177Lu-DOTA-cyclo-MG2, metal not drawn] here?
Answer: Its half-life is 17.8 h.

Question: And the “Creatinine (reference value 0.1-0.5)” value [2, 10]?
Answer: The value was 0.3 ± 0.1 mg/dL.

Question: What about the “Urea (reference value 17-38)” value [2, 10] of the same compound?
Answer: Its value is 25 ± 7 mmol/L.

Question: What about the “Creatinine (reference value 0.1-0.5)” value ([2]; 15 MBq group, week 1) of the same compound?
Answer: Its value is 0.2 ± 0.1 mg/dL.

Question: And the “Urea (reference value 17-38)” value ([2]; 15 MBq group, week 1)?
Answer: Its value is 27 ± 6 mmol/L.

Question: And the “Creatinine (reference value 0.1-0.5)” value ([2]; 15 MBq group, week 2)?
Answer: Its value is 0.3 ± 0.2 mg/dL.

Question: And the “Urea (reference value 17-38)” value ([2]; 15 MBq group, week 2)?
Answer: The value was 34 ± 3 mmol/L.

Question: And the “Creatinine (reference value 0.1-0.5)” value ([2]; 15 MBq group, week 3)?
Answer: The value was 0.2 ± 0.1 mg/dL.

Question: And the “Urea (reference value 17-38)” value ([2]; 15 MBq group, week 3)?
Answer: The value was 34 ± 5 mmol/L.

Question: What about the “Creatinine (reference value 0.1-0.5)” value ([2]; 15 MBq group, week 4) of the same compound?
Answer: The value was 0.5 ± 0.2 mg/dL.

Question: What about the “Creatinine (reference value 0.1-0.5)” value ([2]; 15 MBq group, week 5) of the same compound?
Answer: The value was 0.7 mg/dL.

Question: What about the “Creatinine (reference value 0.1-0.5)” value ([2]; 15 MBq group, week -1) of the same compound?
Answer: The value was 0.2 ± 0.1 mg/dL.

Question: And the “Urea (reference value 17-38)” value ([2]; 15 MBq group, week -1)?
Answer: The value was 32 ± 2 mmol/L.

Question: What about the “Creatinine (reference value 0.1-0.5)” value [2, 11] of the same compound?
Answer: Its value is 0.1 ± 0.02 mg/dL.

Question: What about the “Urea (reference value 17-38)” value [2, 11] of the same compound?
Answer: The value was 30 ± 4 mmol/L.

Question: And the “urea above the upper limit of the reference value” ([2]; 15 MBq, beginning from week 4 after treatment)?
Answer: The value was 40 to 44 mmol/L.

Question: And the “Creatinine (reference value 0.1-0.5)” value [2, 12]?
Answer: The value was 0.2 ± 0.1 mg/dL.

Question: And the “Urea (reference value 17-38)” value [2, 12]?
Answer: Its value is 27 ± 2 mmol/L.

Question: What about the “Creatinine (reference value 0.1-0.5)” value ([2]; 30 MBq group, week 1) of the same compound?
Answer: Its value is 0.2 ± 0.1 mg/dL.

Question: And the “Urea (reference value 17-38)” value ([2]; 30 MBq group, week 1)?
Answer: The value was 37 ± 3 mmol/L.

Question: And the “Creatinine (reference value 0.1-0.5)” value ([2]; 30 MBq group, week 2)?
Answer: The value was 0.3 ± 0.2 mg/dL.

Question: What about the “Creatinine (reference value 0.1-0.5)” value ([2]; 30 MBq group, week -1) of the same compound?
Answer: Its value is 0.3 ± 0.2 mg/dL.

Question: What about the “Urea (reference value 17-38)” value ([2]; 30 MBq group, week -1) of the same compound?
Answer: The value was 29 ± 4 mmol/L.

Question: What about the “Creatinine (reference value 0.1-0.5)” value [2, 13] of the same compound?
Answer: Its value is 0.2 ± 0.1 mg/dL.

Question: And the “Urea (reference value 17-38)” value [2, 13]?
Answer: The value was 26 ± 3 mmol/L.

Question: What about the “urea levels above the reference limit” value ([2]; 30 MBq, beginning from week 2 after treatment) of the same compound?
Answer: The value was 39 to 63 mmol/L.

Question: And the “creatinine levels above the reference limit” value ([2]; 30 MBq, beginning from week 3 after treatment)?
Answer: Its value is 0.6 to 0.8 mg/dL.

Question: What about the “kidney uptake, maximal value” [3] of the same compound?
Answer: Its value is 2.64 % IA/g.

Question: And the “internalized radioligand fraction (% of total)” value [4]?
Answer: The value was 16.1±1.9%.

Question: And the maximal tumour uptake (A431-CCK2R xenografts [5])?
Answer: Its maximal tumour uptake is 5.99 % IA/g.

Question: What about the “RCP during incubation in PBS” value [6] of the same compound?
Answer: The value was “above 98%”.

Question: And the “mean SGR A431-mock” value (A431-mock xenografts; 15 MBq group (0.6 nmol))?
Answer: Its value is 0.068±0.005.

Question: What about the “mean SGR A431-mock” value (A431-mock xenografts; 30 MBq group (1.2 nmol)) of the same compound?
Answer: The value was 0.042±0.004.

Question: What about the “TVDT increase by a factor in comparison to the control group” value (“TVDT increase by a factor in comparison” below) (A431-mock xenografts; A431-mock tumours, high activity group (30 MBq)) of the same compound?
Answer: Its value is 1.8.

Question: And the “mean RCP for the different time points after storage of the kits” value ([7]; kit storage up to 6 months, n=4)?
Answer: The value was 97.8±1.3%.

Question: And the RCP after preparation ([7]; kit-prepared, directly after preparation)?
Answer: The RCP after preparation was 97.8±1.3%.

Question: What about the “RCP at 24 h after preparation” value ([7]; stored at RT) of the same compound?
Answer: The value was 96.3±1.4%.

Question: What about the “mean SGR A431-CCK2R” value (A431-CCK2R xenografts [8]; 15 MBq group (0.6 nmol)) of the same compound?
Answer: The value was 0.048±0.011.

Question: And the “mean SGR A431-CCK2R” value (A431-CCK2R xenografts [8]; 30 MBq group (1.2 nmol))?
Answer: The value was 0.033±0.002.

Question: And the “TVDT increase by a factor in comparison” value (A431-CCK2R xenografts [8]; high activity group (30 MBq))?
Answer: Its value is 2.5.

Question: And the “TVDT increase by a factor in comparison” value (A431-CCK2R xenografts [8]; low activity group (15 MBq))?
Answer: Its value is 1.7.

Question: What about the “reduction in PLT counts compared to the basal value” [9, 14] of the same compound?
Answer: Its value is 51.2-52.8%.

Question: What about the “reduction in WBC counts compared to the basal value” [9, 14] of the same compound?
Answer: The value was 37.8-40.8%.

Question: And the PLT value ([9]; 15 MBq, week 1 after treatment, reference 558-1,454)?
Answer: Its PLT value is 531±45 ×10^9/L.

Question: What about the “decline of PLT value compared to the basal value” ([9]; 30 MBq, after treatment) of the same compound?
Answer: Its value is 44.8-58.0%.

Question: And the “reduction of WBC value compared to the basal value” ([9]; 30 MBq, week 1 after treatment)?
Answer: The value was 67.2-70.9%.

Question: And the “WBC value below the lower reference limit” value ([9]; 30 MBq, week 1 and 2 after treatment, reference 3.11-13.04)?
Answer: The value was 2.17-2.94 ×10^9/L.

Question: And the “PLT value below the reference values” ([9]; 30 MBq, week 2 and 3 after treatment)?
Answer: Its value is 524-549 ×10^9/L.
